How the values were obtained:
[1] = molecular target: Tyrosine-protein kinase Yes (Homo sapiens) (UniProt P07947); assay: Inhibition of YES1 assessed as remaining enzyme activity at 3 uM relative to DMSO
[2] = Inhibition of PHK assessed as remaining enzyme activity at 3 uM relative to DMSO
In short: (§1)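 Radiometric kinase assay run robotically at room temperature for 30 min. Contained 10 mM magnesium acetate and [γ-33P]ATP (800 cpm/pmol) at 5, 20 or 50 μM, chosen per kinase to be at or below its ATP Km. Reactions were started with MgATP, stopped with orthophosphoric acid and spotted onto P81 filters. Result is mean % activity of duplicates at one inhibitor concentration versus DMSO control.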

[3] = molecular target: Serine/threonine-protein kinase PAK 4 (Homo sapiens) (UniProt O96013); assay: Inhibition of PAK4 assessed as remaining enzyme activity at 3 uM relative to DMSO; in short: as §1
Chain of Serine/threonine-protein kinase PAK 4 (Homo sapiens) (O96013 whole entry, looked up): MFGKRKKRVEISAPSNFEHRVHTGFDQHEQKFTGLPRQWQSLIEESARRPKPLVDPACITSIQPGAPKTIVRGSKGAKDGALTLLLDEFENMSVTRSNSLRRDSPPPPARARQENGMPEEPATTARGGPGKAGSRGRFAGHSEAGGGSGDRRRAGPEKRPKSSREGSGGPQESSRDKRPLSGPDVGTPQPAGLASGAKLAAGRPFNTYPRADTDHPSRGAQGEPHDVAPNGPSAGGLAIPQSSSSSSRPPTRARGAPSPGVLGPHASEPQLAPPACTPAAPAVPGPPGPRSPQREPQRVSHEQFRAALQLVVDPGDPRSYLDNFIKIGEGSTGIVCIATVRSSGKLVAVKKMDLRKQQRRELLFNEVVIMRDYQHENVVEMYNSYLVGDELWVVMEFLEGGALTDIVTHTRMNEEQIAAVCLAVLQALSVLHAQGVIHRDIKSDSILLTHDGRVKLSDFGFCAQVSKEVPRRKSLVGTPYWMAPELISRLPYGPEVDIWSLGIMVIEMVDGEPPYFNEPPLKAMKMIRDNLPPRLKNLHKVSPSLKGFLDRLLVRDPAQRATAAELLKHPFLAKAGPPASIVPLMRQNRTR

[4] = molecular target: Mitogen-activated protein kinase 3 (Homo sapiens) (UniProt P27361); assay: Inhibition of ERK1 assessed as remaining enzyme activity at 3 uM relative to DMSO
Chain of Mitogen-activated protein kinase 3 (Homo sapiens) (P27361 whole entry): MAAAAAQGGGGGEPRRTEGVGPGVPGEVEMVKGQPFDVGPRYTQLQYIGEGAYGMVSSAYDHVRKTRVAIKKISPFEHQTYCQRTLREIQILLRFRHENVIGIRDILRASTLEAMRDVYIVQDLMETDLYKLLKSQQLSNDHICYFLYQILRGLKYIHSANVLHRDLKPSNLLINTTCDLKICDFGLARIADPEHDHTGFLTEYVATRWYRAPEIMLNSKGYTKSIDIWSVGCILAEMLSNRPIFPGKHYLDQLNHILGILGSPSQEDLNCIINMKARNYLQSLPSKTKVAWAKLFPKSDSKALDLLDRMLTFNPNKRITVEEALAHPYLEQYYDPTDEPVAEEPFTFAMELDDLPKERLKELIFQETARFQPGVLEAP
In short: (§2)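 Dundee kinase panel, radiometric: [γ-33P]ATP (800 cpm/pmol) at 5, 20 or 50 μM, at or below each kinase's ATP Km; 10 mM magnesium acetate; robotic, room temperature, 30 min. Reactions started with MgATP, stopped with orthophosphoric acid, spotted onto P81 filters. Inhibitor tested at a single concentration; mean % activity of duplicates relative to DMSO control.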

[5] = molecular target: Homeodomain-interacting protein kinase 2 (Homo sapiens) (UniProt Q9H2X6); assay: Inhibition of HIPK2 assessed as remaining enzyme activity at 3 uM relative to DMSO; in short: as §2
[6] = molecular target: Serine/threonine-protein kinase STK11 (Homo sapiens) (UniProt Q15831); assay: Inhibition of LKB1 assessed as remaining enzyme activity at 3 uM relative to DMSO; in short: as §1
[7] = molecular target: Eukaryotic elongation factor 2 kinase (Homo sapiens) (UniProt O00418); assay: Inhibition of EF2K assessed as remaining enzyme activity at 3 uM relative to DMSO; in short: as §2
[8] = molecular target: Mitogen-activated protein kinase 9 (Homo sapiens) (UniProt P45984); assay: Inhibition of JNK2 assessed as remaining enzyme activity at 3 uM relative to DMSO; in short: as §2
Chain of Mitogen-activated protein kinase 9 (Homo sapiens) (P45984 whole entry, looked up): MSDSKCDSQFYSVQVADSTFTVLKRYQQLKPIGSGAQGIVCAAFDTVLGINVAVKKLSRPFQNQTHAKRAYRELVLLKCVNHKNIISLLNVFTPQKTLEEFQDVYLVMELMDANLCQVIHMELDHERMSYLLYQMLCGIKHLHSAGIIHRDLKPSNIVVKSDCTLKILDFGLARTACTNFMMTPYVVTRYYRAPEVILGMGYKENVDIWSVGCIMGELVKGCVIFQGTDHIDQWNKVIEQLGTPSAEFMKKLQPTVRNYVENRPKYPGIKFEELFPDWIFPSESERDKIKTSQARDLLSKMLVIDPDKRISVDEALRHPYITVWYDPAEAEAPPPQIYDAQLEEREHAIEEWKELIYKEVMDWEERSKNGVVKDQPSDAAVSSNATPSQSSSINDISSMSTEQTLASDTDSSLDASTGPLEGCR

[9] = molecular target: Serine/threonine-protein kinase TBK1 (Homo sapiens) (UniProt Q9UHD2); assay: Inhibition of TBK1 assessed as remaining enzyme activity at 3 uM relative to DMSO
Chain of Serine/threonine-protein kinase TBK1 (Homo sapiens) (Q9UHD2 whole entry): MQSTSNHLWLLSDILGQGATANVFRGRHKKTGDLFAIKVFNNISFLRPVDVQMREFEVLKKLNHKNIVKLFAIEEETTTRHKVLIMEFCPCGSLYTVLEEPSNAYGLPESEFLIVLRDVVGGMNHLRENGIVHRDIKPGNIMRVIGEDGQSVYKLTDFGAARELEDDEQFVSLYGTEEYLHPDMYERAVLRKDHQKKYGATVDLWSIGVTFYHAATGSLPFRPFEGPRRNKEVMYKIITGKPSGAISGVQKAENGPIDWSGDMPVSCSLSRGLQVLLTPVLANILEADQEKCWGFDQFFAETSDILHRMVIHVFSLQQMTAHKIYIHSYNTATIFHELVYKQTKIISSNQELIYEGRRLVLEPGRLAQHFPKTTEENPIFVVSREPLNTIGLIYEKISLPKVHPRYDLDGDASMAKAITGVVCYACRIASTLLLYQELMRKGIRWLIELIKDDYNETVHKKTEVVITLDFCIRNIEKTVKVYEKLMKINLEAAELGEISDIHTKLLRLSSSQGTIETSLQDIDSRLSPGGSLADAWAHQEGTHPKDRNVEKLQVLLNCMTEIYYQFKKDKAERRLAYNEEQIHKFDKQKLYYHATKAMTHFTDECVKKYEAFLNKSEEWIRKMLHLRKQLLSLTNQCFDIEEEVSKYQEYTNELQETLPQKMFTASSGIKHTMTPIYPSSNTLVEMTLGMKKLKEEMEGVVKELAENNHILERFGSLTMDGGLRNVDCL

[10] = molecular target: Serine/threonine-protein kinase D1 (Homo sapiens) (UniProt Q15139); assay: Inhibition of PKD1 assessed as remaining enzyme activity at 1 uM relative to DMSO
[11] = molecular target: RAF proto-oncogene serine/threonine-protein kinase (Homo sapiens) (UniProt P04049); assay: Binding affinity to RAF1 assessed as percentage of kinase remaining bound to the bead at 1 uM by T7 phage display based binding assay
In short: (§3)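 Competition binding assay run by a contract lab. Each kinase was expressed as a fusion to T7 phage, full-length for small kinases and catalytic domain for large ones. Phage were mixed with an immobilized known kinase inhibitor on streptavidin magnetic beads and with test compound at a single 1 μM. Kinase/phage still bound to the beads was quantified by qPCR and expressed as % of DMSO control.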

[12] = molecular target: Serine/threonine-protein kinase BRSK2 (Homo sapiens) (UniProt Q8IWQ3); assay: Inhibition of BRSK2 assessed as remaining enzyme activity at 1 uM relative to DMSO
In short: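 Panel assay run robotically at room temperature for 30 min with 10 mM magnesium acetate and [γ-33P]ATP (800 cpm/pmol) at 5, 20 or 50 μM, chosen per kinase to be at or below its ATP Km. Reactions were started with MgATP, stopped with orthophosphoric acid and spotted on P81 filters. Activity is the mean of duplicates at a single inhibitor concentration, as % of DMSO control.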

[13] = molecular target: Mitogen-activated protein kinase kinase kinase 11 (Homo sapiens) (UniProt Q16584); assay: Inhibition of MLK3 assessed as remaining enzyme activity at 1 uM relative to DMSO; in short: as §1
[14] = molecular target: Serine/threonine-protein kinase pim-3 (Homo sapiens) (UniProt Q86V86); assay: Inhibition of PIM3 assessed as remaining enzyme activity at 1 uM relative to DMSO; in short: as §1
[15] = molecular target: Mitogen-activated protein kinase 9 (Homo sapiens) (UniProt P45984); assay: Inhibition of JNK2 assessed as remaining enzyme activity at 1 uM relative to DMSO; in short: as §2
[16] = molecular target: Protein-tyrosine kinase 6 (Homo sapiens) (UniProt Q13882); assay: Binding affinity to BRK assessed as percentage of kinase remaining bound to the bead at 1 uM by T7 phage display based binding assay; in short: as §3
Chain of Protein-tyrosine kinase 6 (Homo sapiens) (Q13882 whole entry, looked up): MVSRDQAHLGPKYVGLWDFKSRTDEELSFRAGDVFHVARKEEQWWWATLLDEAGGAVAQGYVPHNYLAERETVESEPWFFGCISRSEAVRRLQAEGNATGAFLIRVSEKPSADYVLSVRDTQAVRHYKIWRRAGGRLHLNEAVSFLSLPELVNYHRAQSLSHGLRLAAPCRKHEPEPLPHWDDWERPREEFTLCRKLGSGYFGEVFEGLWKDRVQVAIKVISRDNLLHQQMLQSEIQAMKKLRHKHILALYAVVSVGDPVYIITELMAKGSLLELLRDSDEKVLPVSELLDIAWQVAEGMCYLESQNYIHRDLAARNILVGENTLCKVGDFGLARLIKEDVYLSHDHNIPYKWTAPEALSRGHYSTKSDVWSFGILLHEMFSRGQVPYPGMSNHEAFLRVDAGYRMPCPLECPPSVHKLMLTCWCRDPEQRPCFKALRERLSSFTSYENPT

[17] = molecular target: Ephrin type-B receptor 3 (Homo sapiens) (UniProt P54753); assay: Inhibition of EPHB3 assessed as remaining enzyme activity at 1 uM relative to DMSO
In short: (§4)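 Radiometric kinase assay run robotically at room temperature for 30 min, linear in time and enzyme. Conditions: 10 mM magnesium acetate, [γ-33P]ATP (800 cpm/pmol) at 5, 20 or 50 μM per kinase, at or below its ATP Km. Started with MgATP and stopped with orthophosphoric acid, then spotted on P81 filters. Reported as mean % activity of duplicates versus DMSO controls.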

[18] = molecular target: RAC-beta serine/threonine-protein kinase (Homo sapiens) (UniProt P31751); assay: Inhibition of PKBbeta assessed as remaining enzyme activity at 1 uM relative to DMSO; in short: as §1
[19] = molecular target: TGF-beta receptor type-2 (Homo sapiens) (UniProt P37173); assay: Binding affinity to TGFBR2 assessed as percentage of kinase remaining bound to the bead at 1 uM by T7 phage display based binding assay; in short: as §3
[20] = molecular target: Tyrosine-protein kinase Blk (Homo sapiens) (UniProt P51451); assay: Binding affinity to BLK assessed as percentage of kinase remaining bound to the bead at 1 uM by T7 phage display based binding assay; in short: as §3
[21] = molecular target: Fibroblast growth factor receptor 4 (Homo sapiens) (UniProt P22455); assay: Binding affinity to FGFR4 assessed as percentage of kinase remaining bound to the bead at 1 uM by T7 phage display based binding assay; in short: as §3
Chain of Fibroblast growth factor receptor 4 (Homo sapiens) (P22455 22-802 limits assumed): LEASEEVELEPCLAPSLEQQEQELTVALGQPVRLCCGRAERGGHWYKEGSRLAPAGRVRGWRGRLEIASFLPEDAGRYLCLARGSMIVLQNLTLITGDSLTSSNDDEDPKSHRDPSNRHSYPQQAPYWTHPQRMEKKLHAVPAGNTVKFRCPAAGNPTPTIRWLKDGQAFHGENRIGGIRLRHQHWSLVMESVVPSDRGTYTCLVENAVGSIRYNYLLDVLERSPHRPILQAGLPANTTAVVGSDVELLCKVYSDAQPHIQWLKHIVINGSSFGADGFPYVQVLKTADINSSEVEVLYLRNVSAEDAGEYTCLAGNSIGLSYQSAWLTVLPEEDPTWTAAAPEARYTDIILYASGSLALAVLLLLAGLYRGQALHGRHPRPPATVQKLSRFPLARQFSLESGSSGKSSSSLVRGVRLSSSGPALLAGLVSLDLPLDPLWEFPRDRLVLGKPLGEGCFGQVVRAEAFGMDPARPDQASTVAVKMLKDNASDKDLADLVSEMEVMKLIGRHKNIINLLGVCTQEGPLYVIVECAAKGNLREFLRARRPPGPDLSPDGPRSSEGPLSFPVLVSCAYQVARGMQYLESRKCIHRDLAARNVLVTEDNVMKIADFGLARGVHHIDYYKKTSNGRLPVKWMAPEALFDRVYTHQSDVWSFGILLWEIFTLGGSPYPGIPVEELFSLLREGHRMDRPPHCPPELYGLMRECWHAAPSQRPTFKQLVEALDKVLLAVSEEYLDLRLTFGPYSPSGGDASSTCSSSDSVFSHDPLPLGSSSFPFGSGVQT

[22] = molecular target: Serine/threonine-protein kinase 32C (Homo sapiens) (UniProt Q86UX6); assay: Binding affinity to YANK3 assessed as percentage of kinase remaining bound to the bead at 1 uM by T7 phage display based binding assay; in short: as §3
Chain of Serine/threonine-protein kinase 32C (Homo sapiens) (Q86UX6 whole entry, canonical isoform): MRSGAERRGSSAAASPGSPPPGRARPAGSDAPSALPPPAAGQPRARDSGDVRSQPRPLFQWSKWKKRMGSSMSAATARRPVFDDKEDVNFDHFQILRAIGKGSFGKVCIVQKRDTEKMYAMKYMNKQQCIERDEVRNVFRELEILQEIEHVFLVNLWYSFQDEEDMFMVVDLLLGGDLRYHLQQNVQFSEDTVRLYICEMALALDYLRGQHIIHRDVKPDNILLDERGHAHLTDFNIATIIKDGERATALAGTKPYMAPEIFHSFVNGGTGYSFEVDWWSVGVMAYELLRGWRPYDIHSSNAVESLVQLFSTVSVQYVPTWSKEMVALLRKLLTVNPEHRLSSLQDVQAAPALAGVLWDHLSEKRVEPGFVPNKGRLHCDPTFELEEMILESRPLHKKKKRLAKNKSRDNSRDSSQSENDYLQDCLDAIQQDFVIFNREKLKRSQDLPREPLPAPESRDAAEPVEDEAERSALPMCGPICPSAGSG

[23] = molecular target: Casein kinase I isoform alpha (Homo sapiens) (UniProt P48729); assay: Inhibition of CK1 assessed as remaining enzyme activity at 1 uM relative to DMSO; in short: as §4
[24] = molecular target: MAP kinase-interacting serine/threonine-protein kinase 2 (Homo sapiens) (UniProt Q9HBH9); assay: Inhibition of MNK2 assessed as remaining enzyme activity at 1 uM relative to DMSO; in short: as §1
[25] = molecular target: Serine/threonine-protein kinase SIK3 (Homo sapiens) (UniProt Q9Y2K2); assay: Binding affinity to QSK assessed as percentage of kinase remaining bound to the bead at 1 uM by T7 phage display based binding assay; in short: as §3
[26] = molecular target: LIM domain kinase 2 (Homo sapiens) (UniProt P53671); assay: Binding affinity to LIMK2 assessed as percentage of kinase remaining bound to the bead at 1 uM by T7 phage display based binding assay; in short: as §3
Chain of LIM domain kinase 2 (Homo sapiens) (P53671 whole entry, looked up, the tested form may be a part): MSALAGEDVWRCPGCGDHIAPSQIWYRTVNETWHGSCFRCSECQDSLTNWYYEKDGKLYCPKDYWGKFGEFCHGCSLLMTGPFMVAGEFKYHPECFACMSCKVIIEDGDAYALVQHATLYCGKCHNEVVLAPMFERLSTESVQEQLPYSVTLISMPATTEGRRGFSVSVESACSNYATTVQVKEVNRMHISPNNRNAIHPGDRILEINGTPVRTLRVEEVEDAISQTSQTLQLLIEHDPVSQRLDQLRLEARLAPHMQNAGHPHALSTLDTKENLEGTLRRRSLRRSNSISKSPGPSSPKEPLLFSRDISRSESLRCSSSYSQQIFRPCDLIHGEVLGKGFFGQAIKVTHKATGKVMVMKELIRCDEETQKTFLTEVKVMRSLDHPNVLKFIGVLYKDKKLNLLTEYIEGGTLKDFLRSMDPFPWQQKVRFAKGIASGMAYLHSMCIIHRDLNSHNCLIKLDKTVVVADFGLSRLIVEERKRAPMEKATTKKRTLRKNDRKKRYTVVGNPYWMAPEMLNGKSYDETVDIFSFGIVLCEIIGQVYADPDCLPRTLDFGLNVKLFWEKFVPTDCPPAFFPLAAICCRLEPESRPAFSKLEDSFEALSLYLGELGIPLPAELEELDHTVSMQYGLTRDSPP

Chain of Tyrosine-protein kinase Yes (Homo sapiens) (P07947 2-543 limits assumed): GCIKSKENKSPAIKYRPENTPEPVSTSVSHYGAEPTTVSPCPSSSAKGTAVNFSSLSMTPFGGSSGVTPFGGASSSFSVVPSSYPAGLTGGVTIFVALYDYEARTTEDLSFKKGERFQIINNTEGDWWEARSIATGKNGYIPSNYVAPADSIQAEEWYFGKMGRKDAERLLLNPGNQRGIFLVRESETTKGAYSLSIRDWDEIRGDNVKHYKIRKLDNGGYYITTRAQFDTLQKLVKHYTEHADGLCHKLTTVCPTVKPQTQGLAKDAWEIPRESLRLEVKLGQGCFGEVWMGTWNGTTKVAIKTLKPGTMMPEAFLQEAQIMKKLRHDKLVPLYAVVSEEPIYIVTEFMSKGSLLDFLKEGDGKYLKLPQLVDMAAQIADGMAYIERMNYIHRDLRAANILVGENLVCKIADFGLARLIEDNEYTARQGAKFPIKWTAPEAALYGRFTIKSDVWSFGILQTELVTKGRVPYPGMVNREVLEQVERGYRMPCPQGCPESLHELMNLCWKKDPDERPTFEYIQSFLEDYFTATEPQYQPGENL

Molecule `COc1ccccc1-n1c(-c2ccccc2C)cn2c3c(=O)[nH]c(=O)n(C)c3nc12` has an Activity [1] of 6%, an Activity [2] of 92% and an Activity [3] of 93%. It also gave an Activity [4] of 97%, an Activity [5] of 114% and an Activity [6] of 89%. For the same molecule, the Activity [7] was 93%, the Activity [8] was 93% and the Activity [9] was 79%.

In the case of `COc1ccccc1-n1c(-c2cc(O)ccc2C)cn2c3c(=O)[nH]c(=O)n(C)c3nc12`, the Activity [10] is reported as 92%, the Activity [11] is reported as 14% and the Activity [12] is reported as 82%. For the same molecule, the Activity [13] was 101%, the Activity [14] was 81% and the Activity [15] was 94%. For the same molecule, the Activity [16] was 12%, the Activity [17] was 3% and the Activity [18] was 104%. For the same molecule, the Activity [19] was 2.4%, the Activity [20] was 0.6% and the Activity [21] was 100%. For the same molecule, the Activity [22] was 100%, the Activity [23] was 93% and the Activity [24] was 74%. It also gave an Activity [25] of 32% and an Activity [26] of 78%.
